Laboratory results taken from ChEMBL document CHEMBL5055621, “Synthesis and Characterization of the Novel Rodent-Active and CNS-Penetrant P2X7 Receptor Antagonist Lu AF27139” (J Med Chem, 2021).

Tests used:
Rattus norvegicus = assay: Toxicity in Sprague-Dawley rat assessed as histological changes up to 150 mg/kg, po by 7 days exploratory toxicology study; assay type: organism-based; conditions: in vivo, 168 h, time 7 day
Outline: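 Exploratory 7-day repeat oral toxicity study in male and female rats at doses from 3 up to 150 mg/kg po. Endpoints were macroscopic pathology, histology and hematology.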

[1] = Efflux ratio of permeability across basolateral to apical side over apical to basolateral side in MDCK2-MDR1 cells; assay type: ADME, cell-based, Canis lupus familiaris; conditions: dog, MDCK-MDR1
Outline: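 MDR1-MDCK monolayers; permeability measured in both A-to-B and B-to-A directions, in triplicate. Efflux ratio taken as B:A over A:B permeation.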

[2] = Tmax in male rat at 3 mg/kg, po after 7 days; assay type: ADME, organism-based; conditions: in vivo, time 7 day
Cytochrome P450 1A2 = target: T1, Cytochrome P450 1A2 (Homo sapiens, UniProt P05177); assay: Inhibition of CYP1A2 (unknown origin) upto 25 uM; assay type: ADME
T1 sequence (P05177 whole entry): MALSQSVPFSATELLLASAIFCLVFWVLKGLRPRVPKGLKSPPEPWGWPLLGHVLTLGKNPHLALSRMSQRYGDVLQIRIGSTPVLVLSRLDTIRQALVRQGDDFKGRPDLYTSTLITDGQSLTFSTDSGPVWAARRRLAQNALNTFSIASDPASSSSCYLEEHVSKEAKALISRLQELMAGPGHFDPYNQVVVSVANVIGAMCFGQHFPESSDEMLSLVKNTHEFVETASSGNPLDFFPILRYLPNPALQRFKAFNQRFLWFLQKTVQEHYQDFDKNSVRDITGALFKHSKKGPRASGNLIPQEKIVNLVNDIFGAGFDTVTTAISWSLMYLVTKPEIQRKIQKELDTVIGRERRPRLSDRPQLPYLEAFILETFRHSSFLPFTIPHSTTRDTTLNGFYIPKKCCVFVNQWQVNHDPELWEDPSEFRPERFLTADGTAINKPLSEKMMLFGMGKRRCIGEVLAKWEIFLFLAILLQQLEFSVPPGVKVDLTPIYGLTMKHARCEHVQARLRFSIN

[3] = Free plasma concentration in rat at 1 mg/kg, po after 1 hr by ex vivo equilibrium dialysis; assay type: ADME, organism-based
Outline: (§1)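 Male Sprague–Dawley rats were dosed orally at 1–100 mg/kg, and total plasma concentration was measured at 1 and 2 h. This was multiplied by fraction unbound from ex vivo equilibrium dialysis; mean ± SEM, n = 3 animals.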

Cytochrome P450 3A4 = Cytochrome P450 3A4 (Homo sapiens, UniProt P08684); assay: Inhibition of CYP3A4 (unknown origin) upto 25 uM; assay type: ADME
THP-1 = assay: Antiinflammatory activity against human THP-1 cells assessed as reduction in LPS and BzATP-induced IL-1beta release measured after 50 mins by microplate reader; assay type: functional, cell-based; conditions: THP-1, 50 min
Outline: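 THP-1 cells were differentiated with IFN-γ 10 ng/mL for 48 h and primed with LPS (100 ng/mL final) for 3.5 h at 10k cells/well. Compound was added for 20 min, then BzATP (1 mM final) for 30 min at 37 °C. Supernatant IL-1β was read by human AlphaLISA.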

hERG (KCNH2) = hERG (KCNH2) (Homo sapiens, UniProt Q12809); assay: Inhibition of human ERG at 30 uM
Outline: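 hERG channel inhibition was measured at 30 μM.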

[4] = AUC (0 to 8 hrs) in female mouse at 100 mg/kg, po after 14 days; conditions: in vivo
[5] = Cmax in female mouse at 100 mg/kg, po after 14 days; conditions: in vivo
[6] = Free plasma concentration in rat at 30 mg/kg, po after 2 hrs by ex vivo equilibrium dialysis; assay type: ADME, organism-based; outline: as §1
[7] = Free plasma concentration in rat at 30 mg/kg, po after 1 hr by ex vivo equilibrium dialysis; assay type: ADME, organism-based; outline: as §1
[8] = Tmax in rat at 2 mg/kg, po; assay type: ADME, organism-based; conditions: in vivo
Outline: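 Rats received 1 mg/kg iv or 2 mg/kg po. The plasma concentration–time profile was analysed by a noncompartmental model to give half-life, Cmax, Tmax and absolute oral bioavailability.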

[9] = AUC (0 to 8 hr) in male rat at 3 mg/kg, po after 7 days; assay type: ADME, organism-based; design: dose 3 mg/kg, time 7 day, route po; conditions: in vivo
Outline: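 Oral dosing in male Sprague-Dawley rats (150−200 g, 7-day acclimation, standard housing) in a 7-day exploratory toxicology study.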

P2X purinoceptor 7 [10] = target: T2, P2X purinoceptor 7 (Rattus norvegicus, UniProt Q64663); assay: Antagonist activity at rat P2X7 receptor expressed in HEK293 cells assessed as inhibition of BzATP-induced current at -60 mV by whole cell QPatch electrophysiology; assay type: cell-based
T2 sequence (Q64663 whole entry): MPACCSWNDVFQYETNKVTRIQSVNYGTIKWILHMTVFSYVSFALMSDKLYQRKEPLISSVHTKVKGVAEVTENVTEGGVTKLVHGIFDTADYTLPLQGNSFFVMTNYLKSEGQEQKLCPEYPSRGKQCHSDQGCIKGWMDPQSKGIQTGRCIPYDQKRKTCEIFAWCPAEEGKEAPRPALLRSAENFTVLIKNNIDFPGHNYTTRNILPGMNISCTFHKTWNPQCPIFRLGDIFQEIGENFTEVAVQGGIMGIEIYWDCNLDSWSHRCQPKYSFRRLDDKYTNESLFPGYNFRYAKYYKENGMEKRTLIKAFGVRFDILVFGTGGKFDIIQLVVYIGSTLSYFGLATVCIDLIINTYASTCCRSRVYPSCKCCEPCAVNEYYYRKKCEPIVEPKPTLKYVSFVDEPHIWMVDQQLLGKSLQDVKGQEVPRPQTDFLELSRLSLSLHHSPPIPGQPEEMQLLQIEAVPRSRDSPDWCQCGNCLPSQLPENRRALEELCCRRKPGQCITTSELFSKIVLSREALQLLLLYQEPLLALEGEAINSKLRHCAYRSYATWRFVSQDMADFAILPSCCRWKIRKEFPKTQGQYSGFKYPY
Outline: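 QPatch automated whole-cell recording was done on rat P2X7-HEK293 cells held at −60 mV. External solution contained 0.1 mM MgCl2 and 0.3 mM CaCl2 (pH 7.4); the CsCl/EGTA internal was pH 7.2.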

P2X purinoceptor 7 [11] = target: T2, P2X purinoceptor 7; assay: Displacement of [3H]-A-804598 from rat P2X7 receptor expressed in HEK293 cell membrane by in vitro binding assay; assay type: cell membranes
[12] = Induction of CYP3A4 mRNA expression in human primary hepatocytes at 10 uM; assay type: ADME, cell-based, Hepatocyte
Outline: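 Human hepatocytes were exposed to 10 μM compound. CYP3A4 mRNA was measured as the relative increase, with rifampin at 10 μM as reference inducer.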

[13] = Free plasma concentration in rat at 100 mg/kg, po after 2 hrs by ex vivo equilibrium dialysis; assay type: ADME, organism-based; outline: as §1

Sequence of Cytochrome P450 3A4 (P08684 whole entry): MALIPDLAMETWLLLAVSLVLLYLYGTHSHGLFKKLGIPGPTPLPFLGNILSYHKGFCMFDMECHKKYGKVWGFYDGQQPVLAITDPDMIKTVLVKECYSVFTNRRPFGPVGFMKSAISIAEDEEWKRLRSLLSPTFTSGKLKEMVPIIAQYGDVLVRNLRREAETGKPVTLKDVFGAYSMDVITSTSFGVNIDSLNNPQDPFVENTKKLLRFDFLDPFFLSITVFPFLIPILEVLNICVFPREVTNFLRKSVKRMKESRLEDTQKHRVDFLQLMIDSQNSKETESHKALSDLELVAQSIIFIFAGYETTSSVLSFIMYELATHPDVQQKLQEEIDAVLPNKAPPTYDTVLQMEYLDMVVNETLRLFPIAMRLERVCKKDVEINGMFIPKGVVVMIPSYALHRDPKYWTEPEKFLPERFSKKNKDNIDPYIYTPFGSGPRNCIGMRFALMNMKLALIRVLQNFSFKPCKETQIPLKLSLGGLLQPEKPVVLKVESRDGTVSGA
Sequence of hERG (KCNH2) (Q12809 whole entry): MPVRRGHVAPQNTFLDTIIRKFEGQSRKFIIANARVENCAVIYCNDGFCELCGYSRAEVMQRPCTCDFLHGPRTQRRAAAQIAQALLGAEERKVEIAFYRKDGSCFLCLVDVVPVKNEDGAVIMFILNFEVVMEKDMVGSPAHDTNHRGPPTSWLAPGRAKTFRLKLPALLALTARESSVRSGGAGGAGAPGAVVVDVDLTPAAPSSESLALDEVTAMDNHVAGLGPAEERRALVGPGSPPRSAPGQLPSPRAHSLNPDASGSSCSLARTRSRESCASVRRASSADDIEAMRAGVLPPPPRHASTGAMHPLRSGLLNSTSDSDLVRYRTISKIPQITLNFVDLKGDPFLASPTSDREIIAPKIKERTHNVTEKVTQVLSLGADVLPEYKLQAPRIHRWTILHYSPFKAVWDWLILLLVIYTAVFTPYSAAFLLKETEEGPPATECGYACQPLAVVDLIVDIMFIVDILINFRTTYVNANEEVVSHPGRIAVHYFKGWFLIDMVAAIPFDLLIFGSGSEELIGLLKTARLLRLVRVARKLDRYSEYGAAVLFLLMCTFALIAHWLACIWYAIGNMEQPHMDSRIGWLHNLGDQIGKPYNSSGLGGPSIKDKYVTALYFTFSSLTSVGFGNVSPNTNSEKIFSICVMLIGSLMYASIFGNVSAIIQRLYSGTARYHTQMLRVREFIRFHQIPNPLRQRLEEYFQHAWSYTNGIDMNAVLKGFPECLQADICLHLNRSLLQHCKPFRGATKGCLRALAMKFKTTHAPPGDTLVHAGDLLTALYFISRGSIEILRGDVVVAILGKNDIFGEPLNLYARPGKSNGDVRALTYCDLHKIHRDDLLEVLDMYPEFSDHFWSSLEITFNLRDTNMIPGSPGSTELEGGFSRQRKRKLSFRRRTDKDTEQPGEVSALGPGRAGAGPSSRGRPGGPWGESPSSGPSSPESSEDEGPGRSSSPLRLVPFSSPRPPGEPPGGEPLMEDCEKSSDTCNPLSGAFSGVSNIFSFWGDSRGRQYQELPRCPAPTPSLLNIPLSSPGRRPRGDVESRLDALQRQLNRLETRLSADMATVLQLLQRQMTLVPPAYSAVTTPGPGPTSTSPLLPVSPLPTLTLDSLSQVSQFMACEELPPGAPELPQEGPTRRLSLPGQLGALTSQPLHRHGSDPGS

efflux ratio [1]: 0.81
Tmax [2]: 60 min
inhibition (INH) (Cytochrome P450 1A2): Not Active
Cp(f) [3]: 22.4 nM
inhibition (INH) (Cytochrome P450 3A4): Not Active
IC50 (THP-1): 38 nM
AUC at 336 h [4]: 131 µM·h
Cmax [5]: 61600 nM
Cp(f) [6]: 556 nM
Cp(f) [7]: 414 nM
Tmax [8]: 34.8 min
AUC at 168 h [9]: 7.16 µM·h
IC50 (P2X purinoceptor 7 [10]): 66 nM
Ki (P2X purinoceptor 7 [11]): 13 nM
Activity [12]: 26.9%
Cp(f) [13]: 497 nM
SMILES: O=C(NC[C@H](c1ccc(Cl)cc1)N1CCOCC1)c1sc(-c2ncccn2)nc1C(F)(F)F
Activity (Rattus norvegicus): Non-Toxic
inhibition at 30 µM (hERG (KCNH2)): 44%
